These results are taken from the EternaBench riboswitch data.

The series has as its system MS2 coat protein. Briefly: apparent Kd, MS2 coat protein; higher = weaker binding; RNA-MaP array; FMN 200 µM where present. In outline:
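Stalled E. coli RNA polymerase transcribed each design on Illumina sequencing-chip clusters. The clusters were titrated with SNAP-549-labelled MS2 coat protein, starting at 0.7 or 1.5 nM and doubling up to 3 µM, first without ligand and then with constant ligand, in 100 mM Tris-HCl pH 7.5, 80 mM KCl, 4 mM MgCl2, BSA, DTT, yeast tRNA and Tween-20. Green signal was normalised to red-channel RNA signal and to the control-cluster median Fmax. The apparent Kd is the median of filtered binding-curve fits made for each cluster.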

The mark [1] stands for this setting: designed as: ON switch for flavin mononucleotide, no ligand.
[2] abbreviates: ligand present: flavin mononucleotide, designed as: ON switch for flavin mononucleotide.
Setting [3] is: designed as: OFF switch for flavin mononucleotide, no ligand.
The mark [4] stands for this setting: ligand present: flavin mononucleotide, designed as: OFF switch for flavin mononucleotide.

With “AUUUAUGGCCAGAAGGACAUGAGGAUCACCCAUGUAGGAUAUGGACGAUUUUGCUCGGUGGUUCGUUUAGGAAGCACCGGUGGU”, the “apparent Kd” value by setting is: under setting [1], 9.59 nM; under setting [2], 7.02 nM.

On to “ACCAUUUACUAGUUUUCUAUACAUGAGGAUCACCCAUGUUUUUAGGAUAUCAGCGUGAAACACGCUGAGAAGGAAGAACAUUCG”, for which the “apparent Kd” value came to 22.6 nM under setting [3] and 31.2 nM under setting [4].

In the case of “GAGAAGAGGGAAGGAUAUACAUGAGGAUCACCCAUGUAGAUAGGUAUAAUAGGUUGUUGUAGUAUGUAGAAGGUCCGGUUUGUU”, the “apparent Kd” value was found to be 18.9 nM under setting [3] and 22.5 nM under setting [4].

Consider “AACGGGUGGGUAGGAUAUGGCCAUGUCUCAUUGCUAGAAGGACCAGCUGCUACAUGAGGAUCACCCAUGUCGUAGUGCACCCAG”, for which the “apparent Kd” value reads like this: under setting [1], 105 nM; under setting [2], 15.6 nM.

Regarding “AUCAGCUCGUUAGGAUAUACGUCACUGCGUCAGCAGUGUGGUAAGAUCACAUGAGGAUCACCCAUGUAGAAGGGACGAGCUGAU”, the “apparent Kd” value was 12.8 nM under setting [3] and 94.2 nM under setting [4].

With “GGAGCCGGCACCGAGGAUAUUCAUAUUAAAACAUGAGGAUCACCCAUGUAGGCCAGAAGGCCUUGGGAGAAGGCGGAUCGGCUCG”, the “apparent Kd” value under setting [1] came to 611 nM and the “apparent Kd” value under setting [2] is 38.4 nM.

As for “AAUUAUAGGUAGAAGGUACUGACUUAUGUGUUGUAAGGAUAUACCAAAUUAUUAGAUCUCAAGUUACAUGAGGAUCACCCAUGU”, the “apparent Kd” value under setting [1] is 9.18 nM and the “apparent Kd” value under setting [2] was determined as 7.97 nM.

Take “ACAUACAUUCGAGGAUAUCGGUGAGAAAUCUUUCGAGAAGGCGAUUCAUGAUUUAUUAUCCUGGACAUGAGGAUCACCCAUGUA”: the “apparent Kd” value runs as follows: under setting [1], 78.9 nM; under setting [2], 62.8 nM.

Regarding “GAUCUGACAGGAUAUACAUGAGGAUCACCCAUGUGCGAGCUAGCGAAAGCUAGCUCAGGUAGAAGGGUCAGAUC”, the “apparent Kd” value runs as follows: under setting [3], 12 nM; under setting [4], 16.4 nM.

In the case of “UGGUGAUUUGUAGGAUAUGGAAAUAUAUUAUAACCAGAAGGACAUGAGGAUCACCCAUGUGAUAGAGUUUUUUUUUUUUCUCCU”, the “apparent Kd” value is 31.5 nM under setting [3] and 14.1 nM under setting [4].

“AAUAACAGAGGAUAUACUAUUUUAUGUGUUUGUUGUUUUGAACAUGAGGAUCACCCAUGUAGAAGGCUGAUUAA”: the “apparent Kd” value is, setting by setting: under setting [3], 40.5 nM; under setting [4], 47 nM.

For “CAUUUGUGAGGAUAUCAGGUGUGCUAGCGUACUGGUACAUCUGAGAAGGCACAUGAGGAUCACCCAUGUUUCUU”, under setting [4], the “apparent Kd” value stood at 43.3 nM.

On to “AGCUAAGAGUUAAUUGUGACAGUGAGAAGGCAAUAGUUUGUGACCGACAUGAGGAUCACCCAUGUUGAGGAUAUCACUAGCUAC”, for which the “apparent Kd” value under setting [3] was 6.83 nM and the “apparent Kd” value under setting [4] turned out to be 19.4 nM.

With “AAGAGUAGAGGAUAUACGAAAAAAGAGUCGAAAGACUCGGGACAUGAGGAUCACCCAUGUAGAAGGCUACUCAA”, the “apparent Kd” value runs as follows: under setting [3], 25.4 nM; under setting [4], 120 nM.

With “AGACAGUCAGGAUAUACAUGAGGAUCACCCAUGUUGAGAUGUGAAAGGGCAGGAAUAGGUAGAAGGGACGAGAG”, the “apparent Kd” value worked out at 34.6 nM under setting [3] and 33.7 nM under setting [4].

Consider “CAGUACUGAGGAUAUACAUGAGGAUCACCCAUGUGUCCUGGCUAGGAUACUAGCAAAGGUAGAAGGCAGUACUG”, for which the “apparent Kd” value under setting [3] is 16.6 nM and the “apparent Kd” value under setting [4] came to 125 nM.

As to “AAAUUCCUCACAGGAUAUCCUACAUGAGGAUCACCCAUGUACUAACUGAGCGAAUUGCAACAAAAGGAGAAGGGUGAGGUGAAG”, the “apparent Kd” value reads like this: under setting [1], 31.5 nM; under setting [2], 6.35 nM.

Regarding “UGUCGGAGCAGAGGAUAUUACAUGAGGAUCACCCAUGUAUUAAAUGGAAGCUGGAAACAGCAAUGUAAGAAGGCUGCUCCGACA”, the “apparent Kd” value under setting [3] came to 59.2 nM and the “apparent Kd” value under setting [4] was determined as 311 nM.

In the case of “CAGCGAAAGCUGAAUGUCGGAGCAGAGGAUAUUACAUGAGGAUCACCCAUGUAUGAACCAAAAUGUAAGAAGGCUGCUCCGACA”, the “apparent Kd” value under setting [3] amounted to 844 nM and the “apparent Kd” value under setting [4] amounted to 20.4 nM.

Turning to “UCCUUGUCCUGAGGAUAUCCGCGGUUCCCAAAAGGAGAAGGCAGGACAUGAGGAUCACCCAUGUACCGAGAAAACGUGCAGAGU”, the “apparent Kd” value amounted to 12.7 nM under setting [3] and 105 nM under setting [4].

For the sequence “AGCGUACAAGCUAACAUGAGGAUCACCCAUGUGGUCUCAUGCGAGGAUAUCGGGAAGGAGGAUUCCGAGAAGGUGCGGUGAGCC”, the “apparent Kd” value by setting is: under setting [1], 182 nM; under setting [2], 43.8 nM.

For the sequence “GGAUAGGACAGAGGAUAUACGUGCUAGAGAUACUAGCAAAAUUUCCUCACAUGAGGAUCACCCAUGUAGAAGGCUGUCUUAUCG”, the “apparent Kd” value by setting is: under setting [3], 16 nM; under setting [4], 191 nM.

With “UGACUAAAUGAAGGAUAUCUAAGCAUAAACCUGAGAGAAGGUCAUUUUUACAUGAGGAUCACCCAUGUUGUGAUUAAUGGGUCA”, the “apparent Kd” value is 88.7 nM under setting [3] and 137 nM under setting [4].

Regarding “UUUACAUGAGGAUCACCCAUGUCUGUCACCCAUGUGUGCAAUCAGGAUAUGAUAUCAAUAAUAAAUUAGAAGGGAUAACAUGAG”, the “apparent Kd” value under setting [1] was found to be 73.5 nM and the “apparent Kd” value under setting [2] came out at 100 nM.

Regarding “AAUCCGUCACAUGAGGAUCACCCAUGUGACCCUACUAUUGGACAGGAUAUCCAAGGGUCGAAGCGGGAGAAGGGUCACAAUGGG”, the “apparent Kd” value runs as follows: under setting [1], 32.5 nM; under setting [2], 51.9 nM.

For the sequence “UUUGUGUCAGGAUAUCGGGCCAGCAAUACGGUAUGUGGGCACGAGAAGGGACAUGAGGAUCACCCAUGUGCCUU”, the “apparent Kd” value was 14.8 nM under setting [3] and 16.4 nM under setting [4].

With “UAUUAAUACGAAGGAUAUGGUUACAUGAGGAUCACCCAUGUAUGUAUAUUGAUCUAGUUUUUUAACCAGAAGGUCGUGAGUAAA”, the “apparent Kd” value is 30.6 nM under setting [3] and 48.6 nM under setting [4].

Consider “CAUUAUGUUGAGGAUAUGCGCCGGCUCGCUGGCACAGAAGGCGACACAUGAGGAUCACCCAUGUCAGUUCGCGA”, for which the “apparent Kd” value came to 12.2 nM under setting [3] and 14.8 nM under setting [4].

Regarding “UUGGACGUCGUAGGAUAUGUAGGAUAUUCCUACAUGAGGAUCACCCAUGUUGACAUGGAAGAAGGACAGAACGACGAUGUCCAU”, the “apparent Kd” value by setting is: under setting [1], 172 nM; under setting [2], 6.07 nM.

For the sequence “GUUAAGUGAGGAUAUGGUGAGUAGUGCCAGAGCGCUGCUCACCAGAAGGCACAUGAGGAUCACCCAUGUAUAGC”, the “apparent Kd” value was determined as 15.7 nM under setting [3] and 31.5 nM under setting [4].

For the sequence “GGAUCCAUGUAGAAGGCUGUCUUAAAAUAGGACAGAGGAUAUACAUGAGGAUCACCCAUGUACUCCUUUAAAAGGAUCCAAAUA”, the “apparent Kd” value by setting is: under setting [3], 5.5 nM; under setting [4], 8.65 nM.

Consider “GUCAGCUCGUGAGGAUAUACAACACUGCUUCGGCAGUGUAUUAAGAUCACAUGAGGAUCACCCAUGUAGAAGGCACGAGCGGAU”, for which the “apparent Kd” value under setting [3] worked out at 14.4 nM and the “apparent Kd” value under setting [4] turned out to be 244 nM.

As to “GGUACUCAAAGAGUACCAAAACGAACAUGAGGAUCACCCAUGUAGGAUAUGCUACUCAAAGAGUAGCAGAAGGACAUGUGCAGA”, the “apparent Kd” value runs as follows: under setting [3], 29.6 nM; under setting [4], 149 nM.

In the case of “GAACCACAUGAGGAUCACCCAUGUCUAAGAAAUUAAGGAUAUGCACAAAAGGAAAUAACUGCAGAAGGUAAACGAA”, the “apparent Kd” value under setting [1] was 33.4 nM and the “apparent Kd” value under setting [2] amounted to 27.4 nM.

For “ACAUUGCUAGGAUAUCGCGGUAAGGACAUGAGGAUCACCCAUGUGGUGCCGUGGGAGGCCCGAGAAGGAGCGACCU”, the “apparent Kd” value under setting [3] turned out to be 23.1 nM and the “apparent Kd” value under setting [4] stood at 25.9 nM.

On to “GGGUGGCGUAGAGGAUAUGUGUUACAUGAGGAUCACCCAUGUGCAUAUGAUGUUCGUGUGUCUGCAUAGAAGGCUACGUCGCUA”, for which the “apparent Kd” value was 28.3 nM under setting [1] and 27.6 nM under setting [2].
